5 compounds from ChEMBL document CHEMBL1146742, “A-420983: a potent, orally active inhibitor of lck with efficacy in a model of transplant rejection” (Bioorg Med Chem Lett, 2004) can be followed below.

A word on the IC50: it is the concentration needed to halve the response being measured. Higher therefore signals weaker potency. In general, ED50 refers to the dose that gives a 50% effect, or the effect in half of the subjects. By inhibition is commonly meant how much of the control response was suppressed. One may read the half-life as the time needed for the level to fall by half in the phase considered. What is called bioavailability is dose-corrected exposure relative to a reference, in per cent. As usually defined, the Cmax is the peak of the concentration-time curve. One may read the Tmax as the time from dosing to the highest level.

For data set [1], the species on record is Homo sapiens. Briefly: Inhibition of anti-CD3 mAb induced inter leukein-2 production in human whole blood was evaluated. The class given is functional, organism-based.
Data set [2] concerns the target T1, Interleukin-2 (Mus musculus) (UniProt P04351).
T1 sequence (whole entry): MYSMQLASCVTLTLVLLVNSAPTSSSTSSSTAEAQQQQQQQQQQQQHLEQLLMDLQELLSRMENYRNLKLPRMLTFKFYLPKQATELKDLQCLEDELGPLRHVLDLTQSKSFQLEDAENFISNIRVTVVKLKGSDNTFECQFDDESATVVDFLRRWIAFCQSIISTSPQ
As to the kind of experiment: Effective concentration to suppress interleukin-2 production was measured after 2.5 hours of oral administration in mice. It is filed as functional, organism-based.

Data set [3] has as its target T1, Interleukin-2 (Mus musculus). Briefly: Percent inhibition of interleukin-2 production by compound was measured after 18 hours of oral administration in mice. It is filed as functional, organism-based. Particulars: concentration not given here.
The target is the same in data set [4]. Briefly: Percent inhibition of interleukin-2 production by compound was measured after 8 hours of oral administration in mice. It is filed as functional, organism-based. Particulars: concentration not given here.
Data set [5] can be described thus: Plasma clearance was determined in dog after 1 mg/kg (i.v.) and 5 mg/kg (p.o.) administration. It is filed as ADME, organism-based, Canis lupus familiaris. As to conditions: iv. Summed up:
(§1)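 Pharmacokinetics were measured in mouse (5 mg/kg iv, 6 mg/kg po) and dog (1 mg/kg iv, 5 mg/kg po). Reported parameters were Cmax (ng/mL), Tmax (h), Vd (L/kg), plasma clearance (L/h/kg), elimination half-life (h) and oral bioavailability F (%).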

A short description of data set [6]: Half life was determined in mouse after 5 mg/kg (i.v.) and 6 mg/kg (p.o.) administration. As to conditions: in vivo. It is filed as ADME, organism-based. In a few lines: as §1
A short description of data set [7]: Bioavailability was determined in mouse after 5 mg/kg (i.v.) and 6 mg/kg (p.o.) administration. The class given is ADME, organism-based. Particulars: in vivo, po. In a few lines:
as §1

In data set [8] the target is Vascular endothelial growth factor receptor 2 (Homo sapiens, UniProt P35968). As to the kind of experiment: Inhibition of vascular endothelial growth factor receptor 2 activity with 1 mM ATP and biotinylated lck peptide.
Chain of Vascular endothelial growth factor receptor 2 (P35968 whole entry): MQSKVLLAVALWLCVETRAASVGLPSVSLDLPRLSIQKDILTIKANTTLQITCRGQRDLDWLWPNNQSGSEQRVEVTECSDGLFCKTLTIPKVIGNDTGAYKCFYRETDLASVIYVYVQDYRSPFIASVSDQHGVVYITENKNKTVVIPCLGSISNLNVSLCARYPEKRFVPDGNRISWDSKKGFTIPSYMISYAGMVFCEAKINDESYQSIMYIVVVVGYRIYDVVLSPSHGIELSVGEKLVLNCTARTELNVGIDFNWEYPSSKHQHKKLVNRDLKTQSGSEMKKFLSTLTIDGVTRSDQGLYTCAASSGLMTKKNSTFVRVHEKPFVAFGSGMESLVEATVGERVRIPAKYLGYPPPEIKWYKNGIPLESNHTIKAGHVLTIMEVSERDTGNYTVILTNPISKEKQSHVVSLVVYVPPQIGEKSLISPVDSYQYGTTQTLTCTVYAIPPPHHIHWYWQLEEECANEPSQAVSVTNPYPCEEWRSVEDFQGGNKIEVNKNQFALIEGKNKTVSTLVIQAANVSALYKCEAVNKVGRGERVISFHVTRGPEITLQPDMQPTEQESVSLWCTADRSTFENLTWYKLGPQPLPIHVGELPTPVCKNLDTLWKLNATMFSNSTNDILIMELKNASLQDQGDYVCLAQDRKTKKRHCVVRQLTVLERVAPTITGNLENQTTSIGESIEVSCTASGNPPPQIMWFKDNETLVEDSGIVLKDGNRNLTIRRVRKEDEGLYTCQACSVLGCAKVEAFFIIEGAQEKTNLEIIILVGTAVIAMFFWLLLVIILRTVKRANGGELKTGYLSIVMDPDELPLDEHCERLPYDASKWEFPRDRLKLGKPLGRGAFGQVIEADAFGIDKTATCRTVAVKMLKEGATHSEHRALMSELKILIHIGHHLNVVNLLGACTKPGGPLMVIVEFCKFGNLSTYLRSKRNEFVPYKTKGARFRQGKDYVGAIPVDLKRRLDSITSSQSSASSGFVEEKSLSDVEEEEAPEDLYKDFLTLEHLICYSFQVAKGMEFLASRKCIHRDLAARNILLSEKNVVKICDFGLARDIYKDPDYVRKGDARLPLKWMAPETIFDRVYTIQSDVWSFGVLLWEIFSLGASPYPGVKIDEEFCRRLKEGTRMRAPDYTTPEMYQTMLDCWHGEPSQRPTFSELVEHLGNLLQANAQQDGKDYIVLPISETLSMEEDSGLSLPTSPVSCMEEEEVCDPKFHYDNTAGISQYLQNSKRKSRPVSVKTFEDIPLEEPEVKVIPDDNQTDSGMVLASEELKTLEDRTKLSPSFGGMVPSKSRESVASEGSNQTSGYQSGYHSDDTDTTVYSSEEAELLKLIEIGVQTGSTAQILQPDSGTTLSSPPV
The nature of data set [9]: Bioavailability was determined in dog after 1 mg/kg (i.v.) and 5 mg/kg (p.o.) administration. As to conditions: in vivo, po. The class given is ADME, organism-based, Canis lupus familiaris. In a few lines: as §1
Data set [10] is described as follows: Half life was determined in dog after 1 mg/kg (i.v.) and 5 mg/kg (p.o.) administration. The class given is ADME, organism-based, Canis lupus familiaris. As to conditions: in vivo. In a few lines: as §1
A short description of data set [11]: Maximum plasma concentration of compound was determined in mouse after 5 mg/kg (i.v.) and 6 mg/kg (p.o.) administration. The class given is ADME, organism-based. Particulars: po. In a few lines: as §1
Data set [12] is described as follows: Volume of distribution was determined in dog after 1 mg/kg (i.v.) and 5 mg/kg (p.o.) administration. The class given is ADME, organism-based, Canis lupus familiaris. Particulars: in vivo, iv. In a few lines:
as §1

Data set [13] in a line: Maximum plasma concentration of compound was determined in dog after 1 mg/kg (i.v.) and 5 mg/kg (p.o.) administration. The class given is ADME, organism-based, Canis lupus familiaris. Particulars: po. Summed up: as §1
The nature of data set [14]: Volume of distribution was determined in mouse after 5 mg/kg (i.v.) and 6 mg/kg (p.o.) administration. It is filed as ADME, organism-based. As to conditions: in vivo, iv. Summed up: as §1
Data set [15] can be described thus: Time to reach maximum plasma concentration was determined in dog after 1 mg/kg (i.v.) and 5 mg/kg (p.o.) administration. It is filed as ADME, organism-based, Canis lupus familiaris. As to conditions: po. In a few lines:
as §1

Data set [16] is described as follows: Plasma clearance was determined in mouse after 5 mg/kg (i.v.) and 6 mg/kg (p.o.) administration. The class given is ADME, organism-based. Particulars: iv, read-out: Clp (converted). In a few lines:
as §1

The nature of data set [17]: Time to reach maximum plasma concentration was determined in mouse after 5 mg/kg (i.v.) and 6 mg/kg (p.o.) administration. It is filed as ADME, organism-based. Particulars: po. In a few lines:
as §1

`COc1cc(-c2nn([C@H]3CC[C@H](N4CCN(C)CC4)CC3)c3ncnc(N)c23)ccc1NCc1ccco1` showed an IC50 in data set [1] of 10 nM.
In [2], `COc1cc(-c2nn([C@H]3CC[C@H](N4CCN(C)CC4)CC3)c3ncnc(N)c23)ccc1NC(=O)c1cc2ccccc2[nH]1` had an ED50 of 7 mg/kg and an ED90 of 12.5 mg/kg. In data set [3], this compound registered an inhibition of 33%. Further, the IC50 in data set [1] was 6 nM. This compound displayed an inhibition in data set [4] of 79%.
`COc1cc(-c2nn([C@H]3CC[C@H](N4CCN(C)CC4)CC3)c3ncnc(N)c23)ccc1NC(=O)c1cc2ccccc2n1C`: the clearance was 11.7 mL/min/kg in [5] and 28.3 mL/min/kg in data set [16]. Also, the half-life in data set [6] was 10 h; in [10], 45 h. For the same compound, the bioavailability in data set [7] turned out to be 30%; in data set [9], 32%. Further, the IC50 was > 50000 nM in data set [8] and 8 nM in [1]. Further, the Cmax in [11] worked out at 51 ng/mL; in [13], 74 ng/mL. In data set [2], this compound came in with a 50% effective dose (ED50) of 1.5 mg/kg. Moreover, the ED90 in data set [2] came to 6 mg/kg. In addition, the inhibition in data set [3] and in [4] was > 90% throughout. The Vd in [12] and in [14] was 25 L/kg throughout. Further, the Tmax in data set [15] worked out at 24 h; in data set [17], 8 h.
In [2], `COc1cc(-c2nn([C@H]3CC[C@H](N4CCN(C)CC4)CC3)c3ncnc(N)c23)ccc1NC(=O)c1cc2ccccc2o1` came in with an ED50 of 8.5 mg/kg and an ED90 of 12.5 mg/kg. Besides, in data set [3], the inhibition was < 10%. Also, the concentration for half-maximal inhibition (IC50) in [1] was found to be 7 nM. This compound had an inhibition in [4] of 48%.
For `COc1cc(-c2nn([C@H]3CC[C@H](N4CCN(C)CC4)CC3)c3ncnc(N)c23)ccc1NC(=O)OCc1ccccc1`, in [2], the ED50 came out at 3 mg/kg and the ED90 was 14 mg/kg. In data set [3], the inhibition was 14%. Also, in [4], the inhibition amounted to 51%.
